# From article PMC3628437 (Antiviral research, 2013)
# Legend:
# hepatitis B virus (HBV) = assay: Real-time immune-absorbance PCR; type: cell-based; conditions: for Reduction of HBV virion levels in culture medium / Fold HBV reduction: G2.215 cells; for Reduction of HBV virion levels in culture medium: 5μM; for Fold HBV reduction: 10 μM compound, HBV DNA in culture medium by IA-PCR
# HBV virions = type: cell-based, hepatitis B virus; conditions: HepDE19 cells, 5 day treatment
# How it was run: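 HepDE19 cells (DMEM/F12, 10% FBS, tetracycline-suppressed) were switched to tet-free medium for 5 days, then dosed for 5 days at several concentrations (0.5% DMSO final). Virions from 1ml clarified medium were precipitated with 10% PEG8000 (final), 1 h at 4°C, pelleted and dissolved in TNE pH7.4. Run on non-denaturing 1% agarose to separate virions from naked nucleocapsids, then blotted and hybridized with labeled HBV probe.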
# HBV replication [1] = assay: Southern blot of cellular HBV DNA in HepDE19 cells; type: cell-based, hepatitis B virus; conditions: up to 10 μM
# How it was run: (§1)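 Cytoplasmic core DNA: one 6-well-plate well lysed 10 min at 37°C in Tris-EDTA pH 8.0 with NP40/sucrose. Nuclei removed; capsids PEG8000/NaCl-precipitated 2 h at 4°C, pronase/SDS-digested 1 h at 37°C, phenol-extracted, ethanol-precipitated. Half run on 1.5% agarose, depurinated, denatured, neutralised, blotted and probed with α-32P-UTP HBV probe for RC, DSL and SS forms. HepDE19 tet-free 5 days before dosing; G2.215 kept in G418.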
# Varicella Zoster Virus = conditions: ref Mekler et al., 1969; cited from earlier work
# influenza virus = conditions: ref Mekler et al., 1969; cited from earlier work
# [2] = test system: HBV large surface protein (LHBs); assay: Western blot of LHBs-containing HBV particles in G2.215 culture medium; type: cell-based, hepatitis B virus; conditions: G2.215 cells, 10 or 20μM, 6 day treatment
# HBV replication [3] = assay: Southern blot of cellular HBV replication intermediates in G2.215 cells; type: cell-based, hepatitis B virus; conditions: any concentration tested
# How it was run: as §1
# equine herpesvirus-4 = conditions: ref Romanowski et al., 1999; Storey et al., 2002; cited from earlier work
# feline herpesvirus-1 = conditions: ref Romanowski et al., 1999; Storey et al., 2002; cited from earlier work
compound,measurement,setting,value
C=Cc1c(C)c2cc3nc(c4c5[n-]c(cc6nc(cc1[n-]2)C(C)=C6CC)c(C)c5C(=O)[C@@H]4C(=O)OC)[C@@H](CCC(=O)O)[C@@H]3C.[Mg+2] [Chlorophyllide],Reduction of HBV virion levels in culture medium,hepatitis B virus (HBV),~ 2 CT
same,Fold HBV reduction,hepatitis B virus (HBV); 6 days,4 Fold
same,Formation and secretion of nucleocapsids,HBV virions,not affected
same,Viral particles in cell culture medium,HBV virions,reduces viral particles in the cell culture medium in a dose-dependent manner
same,RC or SS DNA levels (cellular HBV DNA),HBV replication [1],did not repress
same,Inactivation of virus,Varicella Zoster Virus,inactivate
same,Inactivation of virus,influenza virus,inactivate
CCCOc1ccc(C(=O)OCCN(CC)CC)cc1N [Proparacaine],Reduction of HBV virion levels in culture medium,hepatitis B virus (HBV),~ 3 CT
same,Fold HBV reduction,hepatitis B virus (HBV); 6 days,6 Fold
same,IC50,"hepatitis B virus (HBV); Hepatitis B virus, read-out: IC50 against HBV",1000 nM
same,Inhibition of secretion of HBV particles containing LHBs in culture medium,[2],3- to 4 fold
same,Level of relaxed circular HBV DNA (RC-DNA) versus untreated control,HBV replication [3],no reduction
same,Inactivation of virus,equine herpesvirus-4,can inactivate
same,Inactivation of virus,feline herpesvirus-1,can inactivate
Nc1ccn([C@@H]2CS[C@H](CO)O2)c(=O)n1 [lamivudine],CT of medium from treated G2.215 cells,"hepatitis B virus (HBV); 30μM, 6 days, carrier alone CT ~26 undiluted",30–31 CT
O=C(c1ccc(OCCN2CCCCC2)cc1)c1c(-c2ccc(O)cc2)sc2cc(O)ccc12 [Raloxifene],Fold HBV reduction,hepatitis B virus (HBV); 6 days,3.5 Fold
C[C@@H]1C/C=C/C=C/C=C/C=C/[C@H](O[C@@H]2O[C@H](C)[C@@H](O)[C@H](N)[C@@H]2O)C[C@@H]2O[C@](O)(C[C@@H](O)C[C@H]3O[C@@H]3/C=C/C(=O)O1)C[C@H](O)[C@H]2C(=O)O [Natamycin],Fold HBV reduction,hepatitis B virus (HBV); 6 days,4 Fold
